Assay outcomes (PubChem BioAssay)
FID counter: compounds displacing fluorescent DNA intercalator, primary screen, artefact control for HCV NS3 helicase inhibitor project, biochemical, FID fluorescence; 290,000 compounds, 0.17% hits; DNA fluorescent intercalator displacement; AID 1845, 2009; inhibition, % at 7.9 µM; in the data active means inhibition above about 37%;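 further: higher means more ethidium bromide displaced from hairpin DNA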
PLCb3 inh: human PLC-beta3 inhibitors, primary screen, biochemical, fluorescence; Purified PLC-beta3, fluorogenic substrate; 1-phosphatidylinositol 4,5-bisphosphate phosphodiesterase beta-3 (Homo sapiens), Q01970; 370,000 compounds, 0.18% hits; inhibition, % at 12.2 µM; in the data active means inhibition above about 11%
PLC-gamma1 inh: PLC-gamma1 enzyme inhibitors, primary screen, biochemical, fluorescence, purified enzyme. 1-phosphatidylinositol 4,5-bisphosphate phosphodiesterase gamma-1 (Homo sapiens), P19174. fluorogenic substrate. inhibition, % at 12.2 µM. 370,000 compounds, 0.84% hits. AID 720700, 2013; in the data active means inhibition above about 9.5%
Target sequence (P19174 whole entry, looked up): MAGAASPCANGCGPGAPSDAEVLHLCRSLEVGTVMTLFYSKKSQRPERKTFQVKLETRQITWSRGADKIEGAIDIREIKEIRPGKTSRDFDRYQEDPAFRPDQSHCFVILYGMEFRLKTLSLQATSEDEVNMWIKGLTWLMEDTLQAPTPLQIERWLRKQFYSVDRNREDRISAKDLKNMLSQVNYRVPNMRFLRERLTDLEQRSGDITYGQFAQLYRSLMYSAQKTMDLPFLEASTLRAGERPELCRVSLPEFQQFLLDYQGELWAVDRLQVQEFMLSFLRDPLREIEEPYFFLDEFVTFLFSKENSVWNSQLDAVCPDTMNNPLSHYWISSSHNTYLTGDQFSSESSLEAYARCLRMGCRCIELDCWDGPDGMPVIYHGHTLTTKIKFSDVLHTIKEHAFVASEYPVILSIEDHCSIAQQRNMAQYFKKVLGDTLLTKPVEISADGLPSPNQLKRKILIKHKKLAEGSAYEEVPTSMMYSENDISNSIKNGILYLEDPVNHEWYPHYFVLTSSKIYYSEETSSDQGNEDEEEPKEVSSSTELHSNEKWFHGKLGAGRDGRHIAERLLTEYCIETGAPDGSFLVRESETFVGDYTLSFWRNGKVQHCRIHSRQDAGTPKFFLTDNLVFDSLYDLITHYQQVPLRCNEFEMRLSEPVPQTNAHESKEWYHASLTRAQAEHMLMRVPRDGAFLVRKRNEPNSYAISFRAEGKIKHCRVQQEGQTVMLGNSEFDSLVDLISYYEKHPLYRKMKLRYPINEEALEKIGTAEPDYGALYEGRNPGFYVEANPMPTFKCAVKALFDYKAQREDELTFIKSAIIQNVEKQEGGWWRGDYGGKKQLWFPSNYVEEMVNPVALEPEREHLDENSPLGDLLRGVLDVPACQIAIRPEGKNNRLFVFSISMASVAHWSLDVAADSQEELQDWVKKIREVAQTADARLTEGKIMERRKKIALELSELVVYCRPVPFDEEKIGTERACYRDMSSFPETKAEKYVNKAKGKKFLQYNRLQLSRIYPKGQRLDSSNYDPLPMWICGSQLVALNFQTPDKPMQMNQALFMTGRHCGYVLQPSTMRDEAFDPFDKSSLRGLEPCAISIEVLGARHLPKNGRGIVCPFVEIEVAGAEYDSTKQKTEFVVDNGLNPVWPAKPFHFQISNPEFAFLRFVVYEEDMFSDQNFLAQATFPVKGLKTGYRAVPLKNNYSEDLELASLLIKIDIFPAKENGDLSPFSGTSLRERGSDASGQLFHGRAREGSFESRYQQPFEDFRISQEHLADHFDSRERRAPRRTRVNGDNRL
Tn6 DDE FP: inhibitors of Tn6 peptide binding to fibrin DD(E), primary screen, biochemical, fluorescence polarization, human fibrin, Tn6 probe | inhibition, % at 8.3 µM | AID 720509, 2013 | Fibrin DD(E) TRITC-Tn6 fluorescence polarization displacement | Fibrinogen beta chain (Homo sapiens), P02675 | 370,000 compounds, 0.21% hits;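 active means inhibition above a per-campaign cutoff: mean of compounds within control limits plus 3 SD, cut at about 15% in these data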
DDE Tn7 FP inh: inhibitors of Tn7 peptide binding to fibrin DD(E), primary screen, biochemical, fluorescence polarization, human fibrin, Tn7 probe; Fibrinogen beta chain (Homo sapiens), P02675; FP displacement of FITC-Tn7 peptide from fibrin DD(E); 0% = median of compound wells per plate; inhibition, % at 8.3 µM; 370,000 compounds, 0.13% hits; AID 720508, 2013;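 active means inhibition above the mean of compounds falling within the control limits plus 3 SD of them, cut at about 14% in these data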
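Test system: human clot-derived fibrin DD(E) complex / Quantity: 2 µM final DD(E) protein / Incubation: 10 min plus 3 h, room temperature / Measured by: fluorescence polarization / Benchmarks: high control of 10 µM Aha-Tn7 peptide / Replicates: singlicate testing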
DDE Tn7 confirm: inhibitors of Tn7 peptide binding to fibrin DD(E), confirmation, biochemical, fluorescence polarization, human fibrin, Tn7 probe | shares compounds with DDE Tn7 FP inh | 460 compounds, 5% hits | AID 720628, 2013 | FP displacement of TRITC-Tn7 peptide from DD(E); 0% set at plate's compound-well median | inhibition, % at 8.3 µM;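 active means inhibition above the campaign cutoff, the mean of compounds within control limits plus 3 SD, cut at about 14% in these data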;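 further: displacers lower polarization since freed probe rises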
DDE Tn7 FP ctr: counter-screen hit for Tn7 peptide-fibrin DD(E) binding disruption; shares compounds with DDE Tn7 FP inh; TRITC-Tn7 probe displacement, fluorescence polarization; inhibition, % at 8.3 µM; 460 compounds, 3% hits;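 active means inhibition above the cutoff, the mean of compounds lying between the control bounds plus 3 SD of those compounds, cut at about 17% in these data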
A number is an active result; i = inactive; nt = no result given; ! = repeats disagree. Sampled rows, rich in hits. Any-hit rate of the full collection: about 1.4%.

SMILES	FID counter	PLCb3 inh	PLC-gamma1 inh	Tn6 DDE FP	DDE Tn7 FP inh	DDE Tn7 confirm	DDE Tn7 FP ctr
Cc1ccccc1CC(=O)N1CCN(C(=O)C2CCCO2)CC1 (configuration not stated)	i	i	i	i	i	nt	nt
CC1(C)CC(N2CCC(=O)NC2=S)CC(C)(C)N1	nt	i	i	i	i	nt	nt
COC(=O)[C@@]1(Cc2ccccc2)[C@H]2C(=O)N(C)C(=O)[C@H]2[C@H]2CN=C(SCc3ccc(C#N)cc3)N21	nt	i	i	i	i	nt	nt
C[C@@H]1COC(=O)[C@H](Cc2ccc(F)cc2)C/C=C\C[C@@H](CC(=O)NCCO)C(=O)N1	nt	i	i	i	15	i	i
CCCCOC(=O)N1CCOCCOCCOCC1	i	i	i	i	i	nt	nt
O=C(Cn1nnc(-c2ccccc2)n1)Nc1ccccc1N1CCOCC1	i	i	i	i	i	nt	nt
CCNC(=O)CN1C(=O)NC2(CCCc3cc(OC)ccc32)C1=O (configuration not stated)	i	i	i	i	i	nt	nt
CCOc1ccc(CCNC(=O)c2cc3sccc3n2C)cc1OCC	i	i	i	i	i	nt	nt
Cc1ccc(NC(=O)Cn2c(O)c(N=NC(N)=O)c3ccccc32)cc1	i	i	i	i	14	i	i
COC(=O)c1cccc(NC(=O)c2ccccc2)c1	i	i	i	i	i	nt	nt
O=C1CCCC2=C1C(c1ccsc1)CC(=O)N2c1ccccc1F (configuration not stated)	i	i	i	i	15	i	i
O=C(c1cc(-c2ccccc2O)on1)N1CCc2ccccc2C1	i	i	i	i	i	nt	nt
CCC(CC)C(=O)c1c[nH]c(C(=O)NCc2ccccc2)c1	i	i	i	i	14	i	i
CCOC(=O)c1oc2cccc(O)c2c1CN(Cc1ccccc1)C(C)=O	i	i	i	i	14	i	i
O=C(c1cc(-c2ccc(O)cc2)on1)N1CCc2ccccc2C1	i	i	i	i	18	i	i
COc1ccccc1N(CC(=O)NCCSCc1ccccc1)S(C)(=O)=O	i	i	i	i	14	i	i
Cc1ccc(NC(=S)NCc2ccc(Cl)cc2)c(OC(F)F)c1	i	i	i	i	14	i	i
CC(=N\NC(=O)c1ccc([N+](=O)[O-])cc1)/C(=N/O)C(=O)Nc1ccccc1	i	i	i	i	16	i	i
CN(CC(=O)Nc1cccc(F)c1)C(=O)Cc1ccsc1	nt	i	i	i	i	nt	nt
COc1ccc(NC(=S)N2CCN(Cc3ccccc3)CC2)c(OC)c1	i	i	i	i	15	i	i
O=C(NC1CCN(S(=O)(=O)c2ccc(Cl)cc2)CC1)C1CCCCC1	i	i	i	i	14	i	i
Cc1ccc(CNC(=O)CCCCCNc2nc(=S)[nH]c3ccccc23)cc1	i	i	i	i	i	nt	nt
O=C(O)c1cc(=O)c2ccccc2[nH]1	nt	i	i	i	14	i	i
CN(C(=O)c1cccc(NC(=O)Cc2cccc(NC(=O)C3CCN(C(=O)C4CCCCC4)CC3)c2)c1)C1CC1	nt	i	i	i	15	i	i
O=C(CN1CCCCCC1)Nc1ccc([N+](=O)[O-])cc1Br	i	i	i	i	i	nt	nt
SMILES	FID counter	PLCb3 inh	PLC-gamma1 inh	Tn6 DDE FP	DDE Tn7 FP inh	DDE Tn7 confirm	DDE Tn7 FP ctr
Cc1ccc(CNCc2ccco2)cc1	i	i	i	i	i	nt	nt
NS(=O)(=O)c1cccc(NC(=O)CSc2ncnc3ccccc23)c1	i	i	i	i	i	nt	nt
Cc1ccc(NC(=S)N(Cc2cccs2)Cc2cc3cc(C)cc(C)c3[nH]c2=O)cc1	i	i	i	i	i	nt	nt
Cc1cccc(N2C(=O)CN(Cc3cccs3)C2=S)c1	i	i	i	i	15	i	i
O=C(COC(=O)c1ccc(Cl)cc1)NCC1CCCCC1	nt	i	i	i	15	i	i
C=CCOc1ccc(/C=C/C(=O)N2CCCN(S(=O)(=O)c3c(C)noc3C)CC2)cc1	nt	i	i	i	15	i	i
O=C(COc1ccc(Oc2ccccc2)cc1)NCc1cn2ccccc2n1	i	i	i	i	16	i	i
Cc1cccc(NC(=O)CSc2nnc(NC(=O)C3CC3)s2)c1C	i	i	i	i	i	nt	nt
Cc1ccc(NC(=O)COC(=O)c2ccc3c(c2)OCCO3)cc1S(=O)(=O)N1CCOCC1	i	i	i	i	i	nt	nt
O=C(O)CC1C(=O)NCCN1Cc1ccc(F)c(F)c1 (configuration not stated)	i	i	i	i	i	nt	nt
CC(=O)Nc1cc(-c2ccccc2N(C)C)cn2c(-c3ccc(S(C)(=O)=O)cc3)cnc12	nt	i	i	i	26	i	i
CCOC(=O)Cn1nc(-c2ccc(F)cc2)oc1=O	i	i	i	i	14	i	i
CCOC(=O)C1CCN(Cc2cc(=O)oc3c(C)c(C)ccc23)CC1	i	i	i	i	i	nt	nt
CCOP(=O)(OCC)C(NC(=O)Nc1ccc(Cl)cc1)C(=O)N(CC)CC (configuration not stated)	i	i	i	i	i	nt	nt
COc1ccc(CNC(=O)C(OC(=O)c2ccco2)c2ccccc2F)cc1 (configuration not stated)	i	i	i	i	14	i	i
COc1cc2c(c(OC)c1OC)-c1ccc(NCc3ccccc3)c(=O)cc1C(NC(C)=O)CC2 (configuration not stated)	nt	i	i	i	15	i	i
CC1=CC(C)(C)NC(=S)N1c1cccc(C)c1	i	i	i	i	14!	i	i
COc1ccc(CNC(=O)C2CCN(S(=O)(=O)c3ccc4c(c3)NC(=O)CO4)CC2)cc1	i	i	i	i	i	nt	nt
CCCCC(c1nnnn1CC1CCCO1)N1CCN(c2ccccc2)CC1 (configuration not stated)	i	i	i	i	i	nt	nt
COC(=O)Cn1cc(/C=N/NC(=O)COc2cccc3cccnc23)c2ccccc21	i	i	i	i	i	nt	nt
COc1ccc(NC(=O)C(c2cc3c(cc2[N+](=O)[O-])OCO3)N(C)c2ccccc2)cc1 (configuration not stated)	i	i	i	i	15	i	i
O=C(O)c1cccc(CSc2nnc(Cc3ccccc3)o2)c1	i	i	i	i	i	nt	nt
O=c1oc2ccccc2c(NCc2ccccc2)c1[N+](=O)[O-]	i	i	i	i	i	nt	nt
CNC(=O)c1c(NC(=O)c2ccc(S(=O)(=O)N3CCCC3)cc2)sc2c1CCN(C(C)C)C2	i	i	i	i	i	nt	nt
